The source of these data is ChEMBL document CHEMBL2429784, “Withanolide-based steroids from the cultured soft coral Sinularia brassica” (2013).

SMILES strings stand for the structures.

Holding throughout (assay type): functional
Common to all, as to conditions: read-out: ED50 (the source's name)

One assay concerns HT-29. Put plainly: Cytotoxicity against human HT-29 cells by Alamar blue assay. The method, boiled down: (§1)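 Cell lines from ATCC. Growth inhibition measured by Alamar Blue read-out. ED50 reported as mean ± SEM of triplicate determinations; inactivity cutoff set at ED50 > 10 μM. 5-Fluorouracil run as positive control.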
(In general: Resazurin is reduced to fluorescent resorufin, in cell work by metabolically active cells.)

Another assay has as its system MOLT-4. Description: Cytotoxicity against human MOLT4 cells by Alamar blue assay. In outline:
as §1

The test system of the next assay is P388. Put plainly: Cytotoxicity against mouse P388 cells by Alamar blue assay. The method, boiled down: as §1
Another assay deals with K562. Put plainly: Cytotoxicity against human K562 cells by Alamar blue assay. In outline:
as §1

Turning to `C[C@H]1[C@H]2[C@H](C[C@H]3[C@@H]4CCC5=CC(=O)C=C[C@]5(C)[C@H]4CC[C@]23C)O[C@@]2(OC(=O)[C@@H](C)[C@H]2C)[C@H]1O`, the EC50 in the assay with HT-29 came out at 7.5 µM; in the assay with MOLT-4 it was 9.9 µM.

Turning to `C[C@@H]1[C@H]([C@H]2OC(=O)[C@H](C)[C@H]2C)O[C@H]2C[C@H]3[C@@H]4CCC5=CC(=O)C=C[C@]5(C)[C@H]4CC[C@]3(C)[C@@H]12`, the values for the EC50 in the assay on HT-29, with P388 and in the assay with MOLT-4 were 4.8 µM, 9.1 µM and 4.8 µM, respectively.

Turning to `C[C@@H]1[C@H]([C@H]2OC(=O)[C@@H](C)[C@H]2C)O[C@H]2C[C@H]3[C@@H]4CCC5=CC(=O)C=C[C@]5(C)[C@H]4CC[C@]3(C)[C@@H]12`, in the assay with K562, the EC50 was 8.7 µM.

`O=c1[nH]cc(F)c(=O)[nH]1` [FLUOROURACIL]: the EC50 stood at 7.7 µM with HT-29, 21 µM with K562, 6.2 µM with P388 and 7.7 µM in the assay with MOLT-4.
